Data reported in paper PMC7028313 (ACS chemical neuroscience, 2019).

What was measured:
[1] = tested on: NF-κB (p50, p52, p65, RelB, c-Rel) in SH-SY5Y cells; assay: Nuclear NF-κB DNA-binding ELISA; assay type: cell-based, human
[2] = tested on: mitochondrial membrane potential (Δψm) in SH-SY5Y cells; assay: JC-10 mitochondrial membrane potential assay; assay type: cell-based, human
p38α/β = conditions: read-out: IC50 p38α/β; cited from earlier work
p38β kinase = p38β kinase (Homo sapiens, UniProt Q15759); assay: ADP-Glo kinase luminescent assay; assay type: biochemical; conditions: 1 μM TPPU, relative to vehicle control
p38β kinase, sequence (Q15759 whole entry): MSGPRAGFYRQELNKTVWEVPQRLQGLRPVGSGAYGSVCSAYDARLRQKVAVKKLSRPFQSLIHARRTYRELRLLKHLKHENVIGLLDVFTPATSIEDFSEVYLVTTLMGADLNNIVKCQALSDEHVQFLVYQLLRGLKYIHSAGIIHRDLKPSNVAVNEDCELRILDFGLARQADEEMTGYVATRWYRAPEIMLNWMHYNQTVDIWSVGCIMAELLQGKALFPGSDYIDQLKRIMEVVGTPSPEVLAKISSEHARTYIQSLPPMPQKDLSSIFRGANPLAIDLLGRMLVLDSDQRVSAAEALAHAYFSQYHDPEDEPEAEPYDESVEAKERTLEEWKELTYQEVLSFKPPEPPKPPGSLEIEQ

p38γ kinase = molecular target: T1, p38γ kinase (Homo sapiens, UniProt P53778); assay: ADP-Glo kinase luminescent assay; assay type: biochemical; conditions: 1 μM TPPU, relative to vehicle control
T1 sequence (P53778 1-367): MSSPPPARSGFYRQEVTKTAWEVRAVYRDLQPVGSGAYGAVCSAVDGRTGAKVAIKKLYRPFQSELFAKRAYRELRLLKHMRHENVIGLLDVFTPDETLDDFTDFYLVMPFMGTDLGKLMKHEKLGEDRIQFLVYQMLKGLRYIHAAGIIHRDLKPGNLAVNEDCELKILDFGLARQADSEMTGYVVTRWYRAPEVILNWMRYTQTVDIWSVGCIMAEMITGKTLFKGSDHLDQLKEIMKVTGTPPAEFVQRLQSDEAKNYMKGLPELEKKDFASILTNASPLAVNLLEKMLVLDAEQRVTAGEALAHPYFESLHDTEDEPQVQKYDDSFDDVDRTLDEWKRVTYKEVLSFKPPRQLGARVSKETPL

p38α = assay: ADP-Glo kinase luminescent assay; assay type: biochemical, human; conditions: 1 μM TPPU
Outline: (§1)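 Test compound at 1 μM, or 0.2% PEG 400 vehicle. Incubated 1 h at room temperature, then ADP-Glo luminescence read. Staurosporine 1 μM served as reference. Activity expressed relative to vehicle. Duplicates, six independent experiments.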

p38δ = assay: ADP-Glo kinase luminescent assay; assay type: biochemical, human; conditions: 1 μM TPPU
Outline: as §1

GSK-3β = GSK-3β (Homo sapiens, UniProt P49841); assay: ADP-Glo kinase luminescent assay; assay type: biochemical; conditions: 1 μM TPPU, in comparison with p38β
GSK-3β, sequence (P49841 whole entry): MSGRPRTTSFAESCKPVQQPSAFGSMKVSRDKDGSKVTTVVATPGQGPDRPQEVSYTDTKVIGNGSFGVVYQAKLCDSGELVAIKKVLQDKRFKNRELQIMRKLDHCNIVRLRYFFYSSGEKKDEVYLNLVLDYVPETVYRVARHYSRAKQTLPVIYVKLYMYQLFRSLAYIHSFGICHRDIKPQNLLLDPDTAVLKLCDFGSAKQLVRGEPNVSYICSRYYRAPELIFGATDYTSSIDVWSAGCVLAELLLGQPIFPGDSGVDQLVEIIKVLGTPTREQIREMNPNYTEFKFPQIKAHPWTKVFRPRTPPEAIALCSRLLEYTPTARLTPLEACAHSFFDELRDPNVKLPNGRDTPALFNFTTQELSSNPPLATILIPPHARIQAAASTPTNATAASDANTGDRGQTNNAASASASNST

AMPKA2 = assay: ADP-Glo kinase luminescent assay; assay type: biochemical, human; conditions: 1 μM TPPU, in comparison with p38β
Outline: as §1

CK1α1 = assay: ADP-Glo kinase luminescent assay; assay type: biochemical, human; conditions: 1 μM TPPU, in comparison with p38β
Outline: as §1

sEH in SH-SY5Y cells = assay: Cellular sEH activity in SH-SY5Y cells, [3H]-t-DPPO substrate; assay type: cell-based, human; conditions: 10, 100 and 1000 nM for 24 h
SH-SY5Y cells [3] = assay: Cell viability / cytotoxicity MTS assay; assay type: cell-based, human; conditions: TPPU alone, 72 h
[4] = tested on: Aβ42 neurotoxicity in SH-SY5Y cells; assay: Anti-Aβ42 neurotoxicity assay; assay type: cell-based, human; conditions: 0.1 μM pretreatment 1 h then 10 μM Aβ42 72 h
SH-SY5Y cells [5] = assay: Neuronal morphology analysis under Aβ42; assay type: cell-based, human; conditions: 100 nM pretreatment then 10 μM Aβ42, 72 h
[6] = tested on: Tau pS396 in SH-SY5Y cells; assay: Anti-tau hyperphosphorylation ELISA; assay type: cell-based, human
sEH = conditions: read-out: IC50 sEH; cited from earlier work

Molecule: C[C@@H]1C[C@H]2[C@@H]3CCC4=CC(=O)C=C[C@]4(C)[C@@]3(F)[C@@H](O)C[C@]2(C)[C@@]1(O)C(=O)CO [DEX, dexamethasone, reference compound]
- levels of NF-κB subunits in neuronal nuclei ([1]; 0.1 μM DEX pretreatment 1 h then 5 μM Aβ42 8 h): significantly reduced levels of all five NF-κB subunits

Molecule: N#CC(C#N)=NNc1ccc(OC(F)(F)F)cc1 [FCCP, carbonyl cyanide-4-(trifluoromethoxy)phenylhydrazone]
- Δψm depolarization (reference ionophore) ([2]; FCCP 50 μM): depolarized Δψm

Molecule: CCC(=O)N1CCC(NC(=O)Nc2ccc(OC(F)(F)F)cc2)CC1 [TPPU]
- remaining kinase activity (p38β kinase): 36%
- remaining kinase activity (p38γ kinase): 49%
- inhibitory effect on kinase activity (p38α): not significant
- inhibitory effect on kinase activity (p38δ): not significant
- inhibition of kinase activity (GSK-3β): weakly inhibited
- inhibition of kinase activity (AMPKA2): weakly inhibited
- inhibition of kinase activity (CK1α1): weakly inhibited
- cellular sEH activities (sEH in SH-SY5Y cells): significantly decreased cellular sEH activities in a dose-dependent manner
- tolerable and nontoxic dose (SH-SY5Y cells [3]): ≤ 1000 nM
- neuroprotection (cell viability) [4]: effective neuroprotection
- neuronal morphology / Aβ42 toxicity (SH-SY5Y cells [5]): effectively relieved Aβ42 toxicity
- Aβ42-induced tau phosphorylation level at pS396 ([6]; 0.01, 0.1 and 1 μM pretreatment 1 h then 10 μM Aβ42 72 h, p < 0.0001): significantly mitigated
- alleviation of tau hyperphosphorylation compared with SB202190 ([6]; TPPU 0.01 μM versus SB202190 0.05 μM): stronger alleviative effect
- nuclear translocation of NF-κB subunits ([1]; 0.05 and 0.1 μM pretreatment 1 h then 5 μM Aβ42 8 h, p < 0.0001): inhibited nuclear translocation of all five subunits

Molecule: epoxyeicosatrienoic acids [EETs, reference compound]
- neuroprotection (cell viability) [4]: effective neuroprotection
- loss of Δψm induced by Aβ42 ([2]; 0.1 μM pretreatment, 10 μM Aβ42 72 h): attenuated the loss of Δψm
